Laboratory results as given in ChEMBL document CHEMBL4321796, “Proteolysis Targeting Chimeras for the Selective Degradation of Mcl-1/Bcl-2 Derived from Nonselective Target Binding Ligands” (J Med Chem, 2019).
Calls of active or inactive are those of the source. No cut-off for these calls is given here.

Assays:
[1] = target: T1, Protein cereblon/Apoptosis regulator Bcl-2 (Homo sapiens, UniProt P10415+Q96SW2); assay: Induction of CRBN-mediated Bcl-2 degradation in human HeLa cells assessed as relative abundance at 10 uM measured at 4 hrs by Western blot analysis (reference value: 1); type: cell-based
Method in brief: (§1)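 HeLa cells in DMEM with 10% FBS, exposed to 10 µM compound over a 0–24 h time course. Mcl-1 and Bcl-2 detected by immunoblot (NP-40 lysis, BCA-equalized SDS-PAGE, PVDF, ECL) and quantified relative to DMSO control; mean ± s.d., n=3 independent samples.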
Target sequence in this assay (P10415 whole entry, looked up): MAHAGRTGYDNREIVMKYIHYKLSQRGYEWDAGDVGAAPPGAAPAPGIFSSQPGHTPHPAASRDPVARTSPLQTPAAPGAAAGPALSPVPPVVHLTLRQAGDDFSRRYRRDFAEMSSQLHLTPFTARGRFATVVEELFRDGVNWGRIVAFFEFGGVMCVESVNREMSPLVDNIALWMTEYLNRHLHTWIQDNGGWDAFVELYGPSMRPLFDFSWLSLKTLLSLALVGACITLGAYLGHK
Target sequence in this assay (Q96SW2 whole entry, looked up): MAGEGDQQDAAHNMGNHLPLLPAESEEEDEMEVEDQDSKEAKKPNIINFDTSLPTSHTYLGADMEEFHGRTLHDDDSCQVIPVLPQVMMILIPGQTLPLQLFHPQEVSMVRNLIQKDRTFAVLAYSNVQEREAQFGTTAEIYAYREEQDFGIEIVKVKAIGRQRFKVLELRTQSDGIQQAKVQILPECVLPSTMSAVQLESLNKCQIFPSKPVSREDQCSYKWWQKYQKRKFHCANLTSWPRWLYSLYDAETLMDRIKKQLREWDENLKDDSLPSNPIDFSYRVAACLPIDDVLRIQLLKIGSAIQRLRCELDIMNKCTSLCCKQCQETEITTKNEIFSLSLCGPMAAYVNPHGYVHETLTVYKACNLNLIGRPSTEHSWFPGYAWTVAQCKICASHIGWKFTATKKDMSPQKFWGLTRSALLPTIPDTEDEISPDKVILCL

[2] = target: T2, Protein cereblon/Induced myeloid leukemia cell differentiation protein Mcl-1 (Homo sapiens, UniProt Q07820+Q96SW2); assay: Induction of CRBN-mediated Mcl-1 degradation in human HeLa cells assessed as relative abundance at 10 uM measured at 16 hrs by Western blot analysis (reference value: 1); type: cell-based; method in brief: as §1
T2 sequence (Q07820 whole entry, looked up): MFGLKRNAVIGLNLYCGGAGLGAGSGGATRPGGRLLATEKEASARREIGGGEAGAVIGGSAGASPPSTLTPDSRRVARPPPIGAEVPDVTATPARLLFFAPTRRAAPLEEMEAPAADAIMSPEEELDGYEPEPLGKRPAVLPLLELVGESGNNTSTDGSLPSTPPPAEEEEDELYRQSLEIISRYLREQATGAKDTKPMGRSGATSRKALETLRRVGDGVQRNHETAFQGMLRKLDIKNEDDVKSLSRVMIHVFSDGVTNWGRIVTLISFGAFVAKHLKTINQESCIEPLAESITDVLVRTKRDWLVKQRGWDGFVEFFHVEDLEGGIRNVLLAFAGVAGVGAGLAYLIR
T2 sequence (Q96SW2 whole entry, looked up): as the sequence (Q96SW2 whole entry, looked up) above

[3] = target: T2, Protein cereblon/Induced myeloid leukemia cell differentiation protein Mcl-1; assay: Induction of CRBN-mediated Mcl-1 degradation in human HeLa cells assessed as relative abundance at 10 uM measured at 24 hrs by Western blot analysis (reference value: 1); type: cell-based; method in brief: as §1
[4] = target: T2, Protein cereblon/Induced myeloid leukemia cell differentiation protein Mcl-1; assay: Induction of CRBN-mediated Mcl-1 degradation in human HeLa cells assessed as relative abundance at 10 uM after 12 hrs by Western blot analysis (reference value: 1); type: cell-based
[5] = target: Induced myeloid leukemia cell differentiation protein Mcl-1 (Homo sapiens, UniProt Q07820); assay: Inhibition of biotinylated Bim peptide (81 to 106 residues) binding to His-tagged human Mcl-1 expressed in Escherichia coli BL21 (DE3) cells preincubated for 1 hr followed by biotinylated Bim peptide addition measured after 2 hrs by ELISA
Sequence of Induced myeloid leukemia cell differentiation protein Mcl-1 (Q07820 whole entry, the tested form may be a part): as the sequence (Q07820 whole entry, looked up) above
Method in brief: (§2)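 Inhibitor serially diluted (100–0.1 µM) from 10 mM DMSO stock, preincubated 1 h with 200 nM His-tagged protein in PBS (final DMSO 4%), then added 2 h to streptavidin plates holding biotin-Bim (plated at 0.09 mg/mL). Incubations at 4 °C. Detection with HRP anti-His, TMB 30 min, H2SO4 stop, A450. IC50 averaged from three independent experiments, with SD.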

[6] = target: T1, Protein cereblon/Apoptosis regulator Bcl-2; assay: Induction of CRBN-mediated Bcl-2 degradation in human HeLa cells at 10 uM pretreated with CRBN inhibitor pomalidomide followed by compound addition by Western blot analysis; type: cell-based
Target sequence in this assay (P10415 whole entry, looked up): as the sequence (P10415 whole entry, looked up) above
Target sequence in this assay (Q96SW2 whole entry, looked up): as the sequence (Q96SW2 whole entry, looked up) above

[7] = system: HeLa; assay: Induction of CRBN-mediated tubulin degradation in human HeLa cells at 10 uM incubated for 12 hrs by Western blot analysis; type: cell-based
Method in brief: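 HeLa cells (DMEM, 10% FBS, 37 °C, 5% CO2) treated 12 h with compound (10 µM, or 0–10 µM gradient; time course 0–24 h at 10 µM). Lysis in NP-40 buffer with protease inhibitors, equal protein loaded for SDS-PAGE and immunoblotting. Bands quantified relative to DMSO control. n=3 independent samples.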

[8] = target: T1, Protein cereblon/Apoptosis regulator Bcl-2; assay: Induction of CRBN-mediated Bcl-2 degradation in human HeLa cells assessed as relative abundance at 3 uM after 12 hrs by Western blot analysis (reference value: 1); type: cell-based
Target sequence in this assay (P10415 whole entry, looked up): as the sequence (P10415 whole entry, looked up) above
Target sequence in this assay (Q96SW2 whole entry, looked up): as the sequence (Q96SW2 whole entry, looked up) above

[9] = target: T2, Protein cereblon/Induced myeloid leukemia cell differentiation protein Mcl-1; assay: Induction of CRBN-mediated Mcl-1 degradation in human HeLa cells assessed as relative abundance at 3 uM after 12 hrs by Western blot analysis (reference value: 1); type: cell-based
[10] = target: T1, Protein cereblon/Apoptosis regulator Bcl-2; assay: Induction of CRBN-mediated Bcl-2 degradation in human HeLa cells at 10 uM pretreated with Bcl-2 inhibitor Nap-1 followed by compound addition by Western blot analysis; type: cell-based
Target sequence in this assay (P10415 whole entry, looked up): as the sequence (P10415 whole entry, looked up) above
Target sequence in this assay (Q96SW2 whole entry, looked up): as the sequence (Q96SW2 whole entry, looked up) above

[11] = target: T1, Protein cereblon/Apoptosis regulator Bcl-2; assay: Induction of CRBN-mediated Bcl-2 degradation in human HeLa cells assessed as relative abundance at 10 uM measured at 24 hrs by Western blot analysis (reference value: 1); type: cell-based; method in brief: as §1
Target sequence in this assay (P10415 whole entry, looked up): as the sequence (P10415 whole entry, looked up) above
Target sequence in this assay (Q96SW2 whole entry, looked up): as the sequence (Q96SW2 whole entry, looked up) above

[12] = target: T1, Protein cereblon/Apoptosis regulator Bcl-2; assay: Induction of CRBN-mediated Bcl-2 degradation in human HeLa cells assessed as relative abundance at 0.3 uM after 12 hrs by Western blot analysis (reference value: 1); type: cell-based
Target sequence in this assay (P10415 whole entry, looked up): as the sequence (P10415 whole entry, looked up) above
Target sequence in this assay (Q96SW2 whole entry, looked up): as the sequence (Q96SW2 whole entry, looked up) above

[13] = target: T2, Protein cereblon/Induced myeloid leukemia cell differentiation protein Mcl-1; assay: Induction of CRBN-mediated Mcl-1 degradation in human HeLa cells assessed as relative abundance at 0.1 uM after 12 hrs by Western blot analysis (reference value: 1); type: cell-based
[14] = target: T1, Protein cereblon/Apoptosis regulator Bcl-2; assay: Induction of CRBN-mediated Bcl-2 degradation in human HeLa cells assessed as relative abundance at 10 uM measured at 8 hrs by Western blot analysis (reference value: 1); type: cell-based; method in brief: as §1
[15] = target: T1, Protein cereblon/Apoptosis regulator Bcl-2; assay: Induction of CRBN-mediated Bcl-2 degradation in human HeLa cells assessed as relative abundance at 10 uM measured at 2 hrs by Western blot analysis (reference value: 1); type: cell-based; method in brief: as §1
[16] = target: T1, Protein cereblon/Apoptosis regulator Bcl-2; assay: Induction of CRBN-mediated Bcl-2 degradation in human HeLa cells assessed as relative abundance at 10 uM measured at 16 hrs by Western blot analysis (reference value: 1); type: cell-based; method in brief: as §1
[17] = target: T2, Protein cereblon/Induced myeloid leukemia cell differentiation protein Mcl-1; assay: Induction of CRBN-mediated Mcl-1 degradation in human HeLa cells assessed as relative abundance at 10 uM measured at 2 hrs by Western blot analysis (reference value: 1); type: cell-based; method in brief: as §1
[18] = target: T2, Protein cereblon/Induced myeloid leukemia cell differentiation protein Mcl-1; assay: Induction of CRBN-mediated Mcl-1 degradation in human HeLa cells assessed as relative abundance at 10 uM measured at 8 hrs by Western blot analysis (reference value: 1); type: cell-based; method in brief: as §1
[19] = target: T2, Protein cereblon/Induced myeloid leukemia cell differentiation protein Mcl-1; assay: Induction of CRBN-mediated Mcl-1 degradation in human HeLa cells assessed as relative abundance at 0.3 uM after 12 hrs by Western blot analysis (reference value: 1); type: cell-based
[20] = target: T1, Protein cereblon/Apoptosis regulator Bcl-2; assay: Induction of CRBN-mediated Bcl-2 degradation in human HeLa cells assessed as relative abundance at 10 uM measured at 20 hrs by Western blot analysis (reference value: 1); type: cell-based; method in brief: as §1
[21] = target: T1, Protein cereblon/Apoptosis regulator Bcl-2; assay: Induction of CRBN-mediated Bcl-2 degradation in human HeLa cells after 12 hrs by Western blot analysis; type: cell-based
[22] = target: T1, Protein cereblon/Apoptosis regulator Bcl-2; assay: Induction of CRBN-mediated Bcl-2 degradation in human HeLa cells assessed as relative abundance at 1 uM after 12 hrs by Western blot analysis (reference value: 1); type: cell-based
[23] = target: T1, Protein cereblon/Apoptosis regulator Bcl-2; assay: Protac activity at CRBN/Bcl-2 in human HeLa cell lysates assessed as ternary complex formation by Western blot analysis based pull-down assay; type: subcellular; conditions: Lysate
Method in brief: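 HeLa lysate (25×10^6 cells, 1% Triton X-100 IP buffer), 1 mg total protein, incubated overnight with 1 µg CRBN antibody across a compound concentration gradient. Capture on protein A+G agarose, three Triton washes, boiled in loading buffer. Mcl-1, Bcl-2 and CRBN detected by immunoblotting. n=3 independent samples.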

[24] = target: Apoptosis regulator Bcl-2 (Homo sapiens, UniProt P10415); assay: Inhibition of biotinylated Bim peptide (81 to 106 residues) binding to His-tagged human Bcl-2 expressed in Escherichia coli BL21 (DE3) cells preincubated for 1 hr followed by biotinylated Bim peptide addition measured after 2 hrs by ELISA; method in brief: as §2
Sequence of Apoptosis regulator Bcl-2 (P10415 whole entry, the tested form may be a part): as the sequence (P10415 whole entry, looked up) above

[25] = target: T1, Protein cereblon/Apoptosis regulator Bcl-2; assay: Induction of CRBN-mediated Bcl-2 degradation in human HeLa cells assessed as relative abundance at 0.1 uM after 12 hrs by Western blot analysis (reference value: 1); type: cell-based
[26] = target: T1, Protein cereblon/Apoptosis regulator Bcl-2; assay: Induction of CRBN-mediated Bcl-2 degradation in human HeLa cells assessed as relative abundance at 10 uM after 12 hrs by Western blot analysis (reference value: 1); type: cell-based
[27] = target: T1, Protein cereblon/Apoptosis regulator Bcl-2; assay: Induction of CRBN-mediated Bcl-2 degradation in human HeLa cells assessed as reduction in Bcl-2 level at 10 uM after 12 hrs by Western blot analysis relative to control; type: cell-based; design: scale not given: the % may be the effect or the level left
[28] = target: T1, Protein cereblon/Apoptosis regulator Bcl-2; assay: Induction of CRBN-mediated Bcl-2 degradation in human HeLa cells at 10 uM by Western blot analysis; type: cell-based; conditions: TDE = time-dependent effect
[29] = target: Protein cereblon/Bcl-2-like protein 1 (Homo sapiens) (UniProt Q07817+Q96SW2); assay: Induction of CRBN-mediated Bcl-xl degradation in human HeLa cells at 10 uM incubated for 12 hrs by Western blot analysis; type: cell-based
Sequence of Protein cereblon/Bcl-2-like protein 1 (Homo sapiens) (Q07817 whole entry, looked up): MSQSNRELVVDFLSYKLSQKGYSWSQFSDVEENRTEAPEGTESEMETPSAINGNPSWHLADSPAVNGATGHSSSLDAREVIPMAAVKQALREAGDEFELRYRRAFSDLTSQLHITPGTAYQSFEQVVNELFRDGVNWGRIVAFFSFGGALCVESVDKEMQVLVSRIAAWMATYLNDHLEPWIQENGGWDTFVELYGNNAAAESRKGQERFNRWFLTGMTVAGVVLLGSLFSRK
Sequence of Protein cereblon/Bcl-2-like protein 1 (Homo sapiens) (Q96SW2 whole entry, looked up): as the sequence (Q96SW2 whole entry, looked up) above

[30] = target: T2, Protein cereblon/Induced myeloid leukemia cell differentiation protein Mcl-1; assay: Induction of CRBN-mediated Mcl-1 degradation in human HeLa cells assessed as relative abundance at 1 uM after 12 hrs by Western blot analysis (reference value: 1); type: cell-based
[31] = target: T2, Protein cereblon/Induced myeloid leukemia cell differentiation protein Mcl-1; assay: Induction of CRBN-mediated Mcl-1 degradation in human HeLa cells assessed as relative abundance at 10 uM measured at 4 hrs by Western blot analysis (reference value: 1); type: cell-based; method in brief: as §1
[32] = target: T1, Protein cereblon/Apoptosis regulator Bcl-2; assay: Induction of CRBN-mediated Bcl-2 degradation in human HeLa cells assessed as reduction in Bcl-2 level at 1 uM after 12 hrs by Western blot analysis relative to control; type: cell-based; design: scale not given: the % may be the effect or the level left
[33] = target: T1, Protein cereblon/Apoptosis regulator Bcl-2; assay: Induction of CRBN-mediated Bcl-2 degradation in human HeLa cells at 10 uM pretreated with proteasome inhibitor MG-132 followed by compound addition by Western blot analysis; type: cell-based
[34] = target: T2, Protein cereblon/Induced myeloid leukemia cell differentiation protein Mcl-1; assay: Induction of CRBN-mediated Mcl-1 degradation in human HeLa cells assessed as relative abundance at 10 uM measured at 20 hrs by Western blot analysis (reference value: 1); type: cell-based; method in brief: as §1
[35] = target: Protein cereblon/E3 ubiquitin-protein ligase Mdm2 (Homo sapiens) (UniProt Q00987+Q96SW2); assay: Induction of CRBN-mediated MDM2 degradation in human HeLa cells at 10 uM incubated for 12 hrs by Western blot analysis; type: cell-based
Sequence of Protein cereblon/E3 ubiquitin-protein ligase Mdm2 (Homo sapiens) (Q00987 whole entry, looked up): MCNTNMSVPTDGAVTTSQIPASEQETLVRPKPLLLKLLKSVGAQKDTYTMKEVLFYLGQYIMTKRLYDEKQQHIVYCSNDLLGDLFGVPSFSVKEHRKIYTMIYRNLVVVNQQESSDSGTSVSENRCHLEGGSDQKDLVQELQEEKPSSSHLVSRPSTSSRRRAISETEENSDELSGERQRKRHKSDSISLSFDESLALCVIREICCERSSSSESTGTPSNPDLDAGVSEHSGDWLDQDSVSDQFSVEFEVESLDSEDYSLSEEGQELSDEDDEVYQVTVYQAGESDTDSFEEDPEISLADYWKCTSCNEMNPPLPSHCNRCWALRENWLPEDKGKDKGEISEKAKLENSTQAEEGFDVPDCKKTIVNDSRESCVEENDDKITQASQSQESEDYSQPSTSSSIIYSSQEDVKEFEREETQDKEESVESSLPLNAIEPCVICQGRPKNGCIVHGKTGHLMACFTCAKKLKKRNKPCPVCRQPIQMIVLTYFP
Sequence of Protein cereblon/E3 ubiquitin-protein ligase Mdm2 (Homo sapiens) (Q96SW2 whole entry, looked up): as the sequence (Q96SW2 whole entry, looked up) above

[36] = target: T1, Protein cereblon/Apoptosis regulator Bcl-2; assay: Induction of CRBN-mediated Bcl-2 degradation in human HeLa cells measured at 12 hrs by Western blot analysis; type: cell-based
Target sequence in this assay (P10415 whole entry): as the sequence (P10415 whole entry, looked up) above
Target sequence in this assay (Q96SW2 whole entry): as the sequence (Q96SW2 whole entry, looked up) above

O=C(CCCCC(=O)NCCN1C(=O)c2cccc3c(Sc4ccc(Br)cc4)ccc(c23)C1=O)NCCOCCOCCNc1cccc2c1C(=O)N(C1CCC(=O)NC1=O)C2=O (stereo unspecified)
fold change (FC) [1]: 0.6
fold change (FC) [2]: 1.1
fold change (FC) [3]: 0.8
fold change (FC) [4]: 0.9 to 1
IC50 [5]: 11.8 µM
Activity [6]: inactive
Activity [7]: inactive
fold change (FC) [8]: 0.5
fold change (FC) [9]: 1.2
Activity [10]: inactive
fold change (FC) [11]: 1
fold change (FC) [12]: 0.9
fold change (FC) [13]: 1
fold change (FC) [14]: 0.3
fold change (FC) [15]: 0.8
fold change (FC) [16]: 0.7
fold change (FC) [17]: 1.1
fold change (FC) [18]: 1
fold change (FC) [19]: 1
fold change (FC) [20]: 1
Activity [21]: Dose-dependent effect
fold change (FC) [22]: 0.9
Activity [23]: Dose-dependent effect
IC50 [24]: 4.94 µM
fold change (FC) [25]: 1
fold change (FC) [26]: 0.1
Activity [27]: 90%
Activity [28]: Tde
Activity [29]: inactive
fold change (FC) [30]: 1
fold change (FC) [31]: 1
Activity [32]: 10%
Activity [33]: inactive
fold change (FC) [34]: 1
Activity [35]: inactive
DC50 [36]: 3 µM
